ChEMBL document CHEMBL2010686, “Influence of the active compounds of Perilla frutescens leaves on lipid membranes” (J Nat Prod, 2012)
The source made the active and inactive calls. The rule behind the calls is not given here.

How the values were obtained:
[1] = 1,2-dimyristoyl-sn-glycero-3-phosphocholine bilayer-water partition coefficient, K of the compound at 300 uM by isothermal titration calorimetry at 35 deg C; format: physicochemical; conditions: DMPC vesicles/water
Summary of the method: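 DMPC vesicles hydrated in 50 mM sodium phosphate (ionic strength 154 mM with NaCl, pH 7.5), extruded at 35 °C through 100 nm filters. Lipid suspension (1–20 mM) injected in small aliquots into ~300 μM terpenoid in the ITC cell (1.409 mL). Integrated heats per injection fitted with a dilution-heat term to give K and ΔH. ΔG0 = −RTln(55.5K). ΔCP from linear regression of ΔH versus temperature.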

Lipid bilayer [2] = test: Binding affinity to Me-5-DSA labelled 1,2-dimyristoyl-sn-glycero-3-phosphocholine bilayer containing assessed as change in membrane fluidity by electron paramagnetic resonance spectroscopy
Summary of the method: (§1)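 DMPC membranes carrying a spin label, either pure or with terpenoid at 15 mol % (Me-5-DSA also over a concentration series). Samples held in hematocrit tubes and equilibrated 10 min at 35 °C. X-band spectra (~9.4 GHz, ~2 mW, 100 kHz modulation, 1 G amplitude), usually five scans summed. Order parameter from hyperfine splittings. Rotational correlation times from central-line width and line heights as a fluidity measure.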

Lipid bilayer [3] = test: Binding affinity to 1,2-dimyristoyl-sn-glycero-3-phosphocholine bilayer assessed as change in main phase transition temperature at low concentration by differential scanning calorimetry; format: physicochemical
Summary of the method: (§2)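 Differential scanning calorimetry on 15 mM multilamellar DMPC vesicles in 50 mM sodium phosphate (ionic strength 154 mM with NaCl, pH 7.5). Terpenoid added in MeOH (below 10 μL); the x = 0 control received 10 μL MeOH. Terpenoid mole fraction varied from 0 to 0.15. Main-transition Tm, pretransition temperature and transition enthalpy were read from the thermograms.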

Lipid bilayer [4] = test: Binding affinity to 1,2-dimyristoyl-sn-glycero-3-phosphocholine bilayer assessed as decrease in main phase transition temperature at high concentration by differential scanning calorimetry (reference value: 24.4 deg C); format: physicochemical; summary of the method: as §2
Lipid bilayer [5] = test: Binding affinity to Me-16-DSA labelled 1,2-dimyristoyl-sn-glycero-3-phosphocholine bilayer containing assessed as change in membrane fluidity by electron paramagnetic resonance spectroscopy; summary of the method: as §1
Lipid bilayer [6] = test: Binding affinity to 5-DSA labelled 1,2-dimyristoyl-sn-glycero-3-phosphocholine bilayer containing assessed as change in membrane fluidity by electron paramagnetic resonance spectroscopy; summary of the method: as §1
Lipid bilayer [7] = test: Binding affinity to CSL labelled 1,2-dimyristoyl-sn-glycero-3-phosphocholine bilayer containing assessed as change in membrane fluidity by electron paramagnetic resonance spectroscopy; summary of the method: as §1
Lipid bilayer [8] = test: Binding affinity to 1,2-dimyristoyl-sn-glycero-3-phosphocholine bilayer assessed as increase in pre-transition temperature at low concentration by differential scanning calorimetry (reference value: 12.7 deg C); format: physicochemical; summary of the method: as §2

## C=C(C)[C@@H]1CC=C(C(=O)O)CC1 [PERILLIC ACID]
[1]
  Activity: Not Active

## C=C(C)C1CC=C(C=O)CC1 (stereo not drawn) [PERILLALDEHYDE]
Lipid bilayer [2]
  Activity: inactive
Lipid bilayer [3]
  Activity: Not Active
[1]
  Ko: 215 M⁻¹
Lipid bilayer [4]
  T: 19.4 °C
Lipid bilayer [5]
  Activity: inactive
Lipid bilayer [6]
  Activity: inactive
Lipid bilayer [7]
  Activity: inactive

## C=C(C)[C@H]1CC=C(C)CC1 [D-LIMONENE]
Lipid bilayer [2]
  Activity: inactive
Lipid bilayer [3]
  Activity: Not Active
[1]
  Ko: 10900 M⁻¹
Lipid bilayer [4]
  T: 16.3 °C
Lipid bilayer [8]
  T: 14.5 °C
Lipid bilayer [5]
  Activity: inactive
Lipid bilayer [6]
  Activity: inactive
Lipid bilayer [7]
  Activity: inactive

## C=C(C)[C@@H]1CC=C(CO)CC1 [PERILLYL ALCOHOL]
Lipid bilayer [2]
  Activity: inactive
Lipid bilayer [3]
  Activity: Not Active
[1]
  Ko: 305 M⁻¹
Lipid bilayer [4]
  T: 19.4 °C
Lipid bilayer [5]
  Activity: inactive
Lipid bilayer [6]
  Activity: inactive
Lipid bilayer [7]
  Activity: inactive
